Test system: HL-60
Experiment: Antiproliferative activity against human HL60 cells after 72 hrs
Assay type: functional
Details: HL-60, 72 h
Procedure, shortened: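 HL-60 cells grown in RPMI-1640 with 10% heat-inactivated FBS, penicillin, streptomycin and L-glutamine. Cells seeded at 1 × 10⁵ cells/mL and exposed to a range of compound concentrations for 72 h. Total cells (trypan blue positive and negative) counted by haemocytometer. Treated/untreated cell-number ratio used to calculate GI50.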

In the case of `C=C(CC)C(=O)c1ccc(OC(C)C(=O)O)cc1Cl` (stereo not drawn), the GI50 is reported as > 60 µM.
A GI50 of 3.9 µM was found for `C=C(CC)C(=O)c1ccc(OCC(=O)OC)c(Cl)c1Cl` in this work.
In the case of `C=C(C)C(=O)c1ccc(OCC(=O)O)cc1Cl`, the GI50 is reported as > 60 µM.
For `C=C(C)C(=O)c1ccc(OCC(=O)O)cc1C`, the GI50 was > 60 µM.
With `C=C(C)C(=O)c1ccc(OC(C)C(=O)O)cc1Br` (stereo not drawn) the GI50 was > 60 µM.
A GI50 of 4.6 µM was found for `C=C(CC)C(=O)c1ccc(OC(C)C(=O)OC)c(C)c1C` (stereo not drawn) in this work.
With `C=C(CC)C(=O)c1ccc(OCC(=O)O)cc1Cl` the GI50 was > 60 µM.
A GI50 of 14.4 µM was found for `C=C(CCCC)C(=O)c1ccc(OCC(=O)O)c(C)c1C` in this work.
A GI50 of 6 µM was found for `C=C(C)C(=O)c1ccc(OC(C)C(=O)OC)c(C)c1C` (stereo not drawn) in this work.
`C=C(CC)C(=O)c1ccc(OCC(=O)O)cc1C` was tested, and the GI50 was > 60 µM.
A GI50 of 5.6 µM was found for `C=C(CCC)C(=O)c1ccc(OC(C)C(=O)OC)c(C)c1C` (stereo not drawn) in this work.
A GI50 of 5.2 µM was found for `C=C(CCCC)C(=O)c1ccc(OC(C)C(=O)OC)c(C)c1C` (stereo not drawn) in this work.
A GI50 of 8.6 µM was found for `C=C(CCC)C(=O)c1ccc(OCC(=O)OC)c(C)c1C` in this work.
With `C=C(C)C(=O)c1ccc(OC(C)C(=O)O)cc1C` (stereo not drawn) the GI50 was > 60 µM.
A GI50 of 12.1 µM was found for `C=C(CCCC)C(=O)c1ccc(OC(C)C(=O)O)c(C)c1C` (stereo not drawn) in this work.
A GI50 of 8.6 µM was found for `C=C(CCCC)C(=O)c1ccc(OCC(=O)OC)c(C)c1C` in this work.
`C=C(CC)C(=O)c1ccc(OCC(=O)O)cc1Br` was tested, and the GI50 was > 60 µM.
A GI50 of 11.2 µM was found for `C=C(CCC)C(=O)c1ccc(OC(C)C(=O)O)c(C)c1C` (stereo not drawn) in this work.
A GI50 of 44.2 µM was found for `C=C(CC)C(=O)c1ccc(OCC(=O)O)c(Cl)c1Cl` [ETHACRYNIC ACID] in this work.
In the case of `C=C(CC)C(=O)c1ccc(OC(C)C(=O)O)cc1C` (stereo not drawn), the GI50 is reported as > 60 µM.
For `C=C(C)C(=O)c1ccc(OC(C)C(=O)O)cc1Cl` (stereo not drawn), the GI50 was > 60 µM.
In the case of `C=C(CC)C(=O)c1ccc(OC(C)C(=O)O)cc1Br` (stereo not drawn), the GI50 is reported as > 60 µM.
A GI50 of 19.3 µM was found for `C=C(CCC)C(=O)c1ccc(OCC(=O)O)c(C)c1C` in this work.

From ChEMBL document CHEMBL1147172, “The synthesis of alpha,beta-unsaturated carbonyl derivatives with the ability to inhibit both glutathione S-transferase P1-1 activity and the proliferation of leukemia cells” (2007)
